The source of these data is ChEMBL document CHEMBL1123801, “Synthesis and antifungal activity of new 1-vinylimidazoles” (1987).

Converted amounts (≈) assume the structure as drawn.

Assay [1] deals with Aspergillus fumigatus. As to the kind of experiment: Minimum inhibitory concentration (MIC) against Aspergillus fumigatus. It counts as functional. An outline of the steps:
(§1)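 Broth microdilution in Sabouraud's glucose broth. Final inocula 1×10^5 cells/mL for the yeast (C. albicans) and 1×10^5 conidia/mL for the mold (A. fumigatus) and the dermatophyte (T. asteroides). MIC read as the fungistatic end point. Lowest value of duplicated experiments.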

For assay [2], the system named is Candida albicans. Kind of assay: Minimum inhibitory concentration against Candida albicans IFO 1060. It counts as functional. An outline of the steps:
(§2)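 Agar dilution on Sabouraud's glucose agar. Inocula 1×10^6 cells/mL for the yeast strains (C. albicans IFO 1060, 1388) and 1×10^6 conidia/mL for the dermatophytes (T. mentagrophytes IFO 5809, 5810; T. rubrum IFO 5467, 5807). MIC in μg/mL, lowest value of duplicated experiments.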

The subject of assay [3] is Candida albicans. Kind of assay: Minimum inhibitory concentration against Candida albicans IFO 1388. It counts as functional. An outline of the steps:
as §2

In assay [4] the test system is Candida albicans. Kind of assay: Minimum inhibitory concentration (MIC) against Candida albicans. It counts as functional. An outline of the steps: as §1
In assay [5] the test system is Trichophyton benhamiae. Kind of assay: (§3) Minimum inhibitory concentration against Trichophyton asteroides. It counts as functional. The essentials:
as §1

Assay [6] has as its system Trichophyton benhamiae. Kind of assay: Minimum inhibitory concentration against Trichophyton mentagrophytes IFO 5809. It counts as functional, Arthroderma benhamiae. An outline of the steps:
as §2

Assay [7] deals with Trichophyton benhamiae. Kind of assay: Minimum inhibitory concentration against Trichophyton mentagrophytes IFO 5810. It counts as functional, Arthroderma benhamiae. The essentials:
as §2

Assay [8] deals with Trichophyton rubrum. Kind of assay: Minimum inhibitory concentration against Trichophyton rubrum IFO 5467. It counts as functional. An outline of the steps:
as §2

The subject of assay [9] is Trichophyton rubrum. As to the kind of experiment: Minimum inhibitory concentration against Trichophyton rubrum IFO 5807. It counts as functional. An outline of the steps: as §2
Assay [10] has as its system Aspergillus fumigatus. As to the kind of experiment: (§4) Minimum inhibitory concentration against Aspergillus fumigatus. It counts as functional. The essentials:
as §1

Assay [11] is described as follows: as §3. It counts as functional. The note with it: Trichophyton benhamiae. An outline of the steps:
as §1

Assay [12] has as its system Candida albicans. Kind of assay: Inhibition of pseudomycelium formation of Candida albicans. It counts as functional. The note with it: read-out: MEC. An outline of the steps: (§5)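 C. albicans KE-2 (clinical isolate), final inoculum 1×10^6 yeast cells/mL in EMEM with 20% calf serum. Compounds serially diluted by the microtiter dilution system used for MICs. After incubation, wells Giemsa-stained (5% in phosphate buffer) and examined microscopically. MEC (μg/mL) = lowest concentration preventing typical pseudomycelium formation. Lowest value of duplicated experiments.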

The subject of assay [13] is Candida albicans. As to the kind of experiment: Inhibitory effect on pseudomycelium formation of candida albicans. It counts as functional. The note with it: read-out: MEC. An outline of the steps: as §5
Assay [14] relates to Trichophyton rubrum. As to the kind of experiment: Minimum inhibitory concentration against Trichophyton rubrum IFO 5467.
Assay [15] in a line: as §4. It counts as functional, trichophyton asteroides. The following applies: Trichophyton benhamiae. An outline of the steps: as §1
Assay [16] concerns Trichophyton benhamiae. Kind of assay: Minimum inhibitory concentration against Trichophyton mentagrophyte IFO 5809. It counts as functional. An outline of the steps: as §2
For assay [17], the system named is Trichophyton benhamiae. Kind of assay: Minimum inhibitory concentration against Trichophyton mentagrophyte IFO 5810. It counts as functional. The essentials:
as §2

As for `C/C=C(\c1ccccc1OCc1ccc(Cl)cc1)n1ccnc1`, the MIC in the assay with Aspergillus fumigatus [1] stood at 3.1 µg/mL (≈ 9.54 µM); in the assay on Candida albicans [2], 12.5 µg/mL (≈ 38.5 µM); in the assay with Candida albicans [3], 12.5 µg/mL (≈ 38.5 µM); against Candida albicans [4], 6.2 µg/mL (≈ 19.1 µM); in the assay on Trichophyton benhamiae [5], 0.1 µg/mL (≈ 0.308 µM); with Trichophyton benhamiae [6], 0.8 µg/mL (≈ 2.46 µM). The MIC in the assay with Trichophyton benhamiae [7], in the assay with Trichophyton rubrum [8] and in the assay on Trichophyton rubrum [9] was 0.8 µg/mL (≈ 2.46 µM) throughout.
Consider `CC(C)(n1ccnc1)n1ccnc1`, for which the MIC (against Aspergillus fumigatus [10]; against Candida albicans [4]; in assay [11]) was above 100 µg/mL each time.
In the case of `c1ccc(C(c2ccccc2)(n2ccnc2)n2ccnc2)cc1`, the MIC with Aspergillus fumigatus [1] is above 100 µg/mL; against Candida albicans [4], above 100 µg/mL; in assay [11], 0.8 µg/mL (≈ 2.66 µM).
Take `CC(c1ccc(Cl)cc1)(n1ccnc1)n1ccnc1`: the MIC (against Aspergillus fumigatus [1]; in the assay with Candida albicans [4]; in assay [11]) was above 100 µg/mL throughout.
Take `CC(C)=C(c1ccccc1OCc1ccc(Cl)cc1)n1ccnc1`: the minimum inhibitory concentration (MIC) with Aspergillus fumigatus [1] was 6.2 µg/mL (≈ 18.3 µM); in the assay on Candida albicans [2], 12.5 µg/mL (≈ 36.9 µM); against Candida albicans [3], 12.5 µg/mL (≈ 36.9 µM); against Candida albicans [4], 3.1 µg/mL (≈ 9.15 µM); in the assay with Trichophyton benhamiae [5] it was 0.1 µg/mL (≈ 0.295 µM); in the assay with Trichophyton benhamiae [6], 1.6 µg/mL (≈ 4.72 µM). Further, the MIC worked out at 0.8 µg/mL (≈ 2.36 µM) in the assay with Trichophyton benhamiae [7], 1.6 µg/mL (≈ 4.72 µM) in the assay on Trichophyton rubrum [8] and 0.8 µg/mL (≈ 2.36 µM) in the assay with Trichophyton rubrum [9].
As for `C=C(c1ccccc1OCc1ccsc1Cl)n1ccnc1`, the MIC stood at 1.6 µg/mL (≈ 5.05 µM) against Aspergillus fumigatus [1]; 12.5 µg/mL (≈ 39.5 µM) in the assay with Candida albicans [2]; 12.5 µg/mL (≈ 39.5 µM) in the assay on Candida albicans [3]; 6.2 µg/mL (≈ 19.6 µM) in the assay on Candida albicans [4]; 0.1 µg/mL (≈ 0.316 µM) in the assay with Trichophyton benhamiae [5]; 1.6 µg/mL (≈ 5.05 µM) with Trichophyton benhamiae [6]. For the same molecule, the results for the MIC against Trichophyton benhamiae [7], with Trichophyton rubrum [8] and with Trichophyton rubrum [9] were 0.8 µg/mL (≈ 2.53 µM), 0.4 µg/mL (≈ 1.26 µM) and 0.8 µg/mL (≈ 2.53 µM), respectively. In the assay on Candida albicans [12], the minimal effective concentration is 0.8 µg/mL.
As for `C/C=C(/c1ccccc1OCc1ccc(Cl)cc1)n1ccnc1`, the MIC worked out at 3.1 µg/mL (≈ 9.54 µM) in the assay on Aspergillus fumigatus [1]; 12.5 µg/mL (≈ 38.5 µM) with Candida albicans [2]; 12.5 µg/mL (≈ 38.5 µM) against Candida albicans [3]; 6.2 µg/mL (≈ 19.1 µM) in the assay on Candida albicans [4]; 0.1 µg/mL (≈ 0.308 µM) against Trichophyton benhamiae [5]; 1.6 µg/mL (≈ 4.93 µM) with Trichophyton benhamiae [6]. Also, the minimum inhibitory concentration (MIC) stood at 0.8 µg/mL (≈ 2.46 µM) against Trichophyton benhamiae [7], 0.8 µg/mL (≈ 2.46 µM) in the assay with Trichophyton rubrum [8] and 1.6 µg/mL (≈ 4.93 µM) in the assay on Trichophyton rubrum [9].
Regarding `CC(c1ccccc1)(n1ccnc1)n1ccnc1`, the MIC (in the assay on Aspergillus fumigatus [1]; against Candida albicans [4]; in assay [11]) was above 100 µg/mL in each case.
Regarding `C=C(c1ccccc1OCCc1ccc(Cl)cc1)n1ccnc1`, the MIC came to 0.4 µg/mL (≈ 1.23 µM) with Aspergillus fumigatus [1], 25 µg/mL (≈ 77 µM) against Candida albicans [4] and 0.1 µg/mL (≈ 0.308 µM) against Trichophyton benhamiae [5]. Also, the minimal effective concentration with Candida albicans [13] came to 1.25 µg/mL.
For `C=C(c1cc(Cl)ccc1OCc1ccccc1)n1ccnc1`, the MIC came to 3.1 µg/mL (≈ 9.97 µM) in the assay with Aspergillus fumigatus [1]; 12.5 µg/mL (≈ 40.2 µM) with Candida albicans [2]; 12.5 µg/mL (≈ 40.2 µM) in the assay on Candida albicans [3]; 6.2 µg/mL (≈ 19.9 µM) in the assay on Candida albicans [4]; 0.1 µg/mL (≈ 0.322 µM) with Trichophyton benhamiae [5]; 1.6 µg/mL (≈ 5.15 µM) in the assay on Trichophyton benhamiae [6]. For the same molecule, the results for the MIC against Trichophyton benhamiae [7], against Trichophyton rubrum [9] and in the assay on Trichophyton rubrum [14] were 1.6 µg/mL (≈ 5.15 µM), 0.8 µg/mL (≈ 2.57 µM) and 1.6 µg/mL (≈ 5.15 µM), respectively.
`C=C(c1ccccc1SCc1ccc(Cl)cc1)n1ccnc1`: the figures for the minimal inhibitory concentration (MIC) (with Aspergillus fumigatus [1]; against Candida albicans [4]; in assay [11]) were 0.8 µg/mL (≈ 2.45 µM), 50 µg/mL (≈ 153 µM) and 0.1 µg/mL (≈ 0.306 µM), respectively.
On to `C=C(c1ccccc1OCc1ccc(Cl)cc1)n1ccnc1`, for which the MIC came out at 3.1 µg/mL (≈ 9.97 µM) in the assay on Aspergillus fumigatus [1]; 6.3 µg/mL (≈ 20.3 µM) against Candida albicans [2]; 12.5 µg/mL (≈ 40.2 µM) in the assay with Candida albicans [3]; 6.2 µg/mL (≈ 19.9 µM) against Candida albicans [4]; 0.1 µg/mL (≈ 0.322 µM) against Trichophyton benhamiae [5]; 1.6 µg/mL (≈ 5.15 µM) with Trichophyton benhamiae [6]. For the same molecule, the MIC against Trichophyton benhamiae [7], in the assay on Trichophyton rubrum [8] and against Trichophyton rubrum [9] was 0.8 µg/mL (≈ 2.57 µM) throughout.
For `c1ccc(C(n2ccnc2)n2ccnc2)cc1`, the MIC (in the assay on Aspergillus fumigatus [1]; in the assay with Candida albicans [4]; in assay [11]) was above 100 µg/mL each time.
As for `CC(c1cccc(OCc2ccc(Cl)cc2)c1)(n1ccnc1)n1ccnc1`, the MIC (with Aspergillus fumigatus [1]; in the assay with Candida albicans [4]; in [15]) was above 100 µg/mL throughout.
Take `CC=C(c1ccccc1OCc1ccc(Cl)c(Cl)c1)n1ccnc1`: the MIC with Aspergillus fumigatus [1] was determined as 0.4 µg/mL (≈ 1.11 µM); in the assay with Candida albicans [2] it was 6.3 µg/mL (≈ 17.5 µM); in the assay with Candida albicans [3] it was 12.5 µg/mL (≈ 34.8 µM); in the assay on Candida albicans [4], 6.2 µg/mL (≈ 17.3 µM); against Trichophyton benhamiae [5] it was 0.1 µg/mL (≈ 0.278 µM); in the assay with Trichophyton benhamiae [6], 0.8 µg/mL (≈ 2.23 µM). Besides, the MIC against Trichophyton benhamiae [7], against Trichophyton rubrum [8] and against Trichophyton rubrum [9] was 0.8 µg/mL (≈ 2.23 µM) throughout.
Regarding `C=C(c1cc(Cl)ccc1OCc1ccc(Cl)cc1)n1ccnc1`, the MIC with Aspergillus fumigatus [1] is 3.1 µg/mL (≈ 8.98 µM); against Candida albicans [2], 12.5 µg/mL (≈ 36.2 µM); against Candida albicans [3], 12.5 µg/mL (≈ 36.2 µM); in the assay on Candida albicans [4], 12.5 µg/mL (≈ 36.2 µM); in the assay on Trichophyton benhamiae [5], 0.1 µg/mL (≈ 0.29 µM); in the assay on Trichophyton benhamiae [6] it was 1.6 µg/mL (≈ 4.63 µM). In addition, the minimum inhibitory concentration (MIC) stood at 1.6 µg/mL (≈ 4.63 µM) against Trichophyton benhamiae [7], 0.8 µg/mL (≈ 2.32 µM) against Trichophyton rubrum [8] and 0.8 µg/mL (≈ 2.32 µM) against Trichophyton rubrum [9].
Turning to `Clc1ccccc1C(c1ccccc1)(c1ccccc1)n1ccnc1` [CLOTRIMAZOLE], the MIC against Candida albicans [2] was determined as 6.3 µg/mL (≈ 18.3 µM); with Candida albicans [3], 12.5 µg/mL (≈ 36.2 µM); in the assay on Trichophyton benhamiae [16], 0.8 µg/mL (≈ 2.32 µM); against Trichophyton benhamiae [17], 0.4 µg/mL (≈ 1.16 µM); in the assay with Trichophyton rubrum [8] it was 0.8 µg/mL (≈ 2.32 µM); with Trichophyton rubrum [9], 0.8 µg/mL (≈ 2.32 µM).
For `C=C(c1ccccc1OCc1cccc(Cl)c1)n1ccnc1` [CROCONAZOLE], the minimal inhibitory concentration (MIC) worked out at 3.1 µg/mL (≈ 9.97 µM) with Aspergillus fumigatus [1]; 6.3 µg/mL (≈ 20.3 µM) against Candida albicans [2]; 12.5 µg/mL (≈ 40.2 µM) against Candida albicans [3]; 3.1 µg/mL (≈ 9.97 µM) with Candida albicans [4]; 0.1 µg/mL (≈ 0.322 µM) in the assay on Trichophyton benhamiae [5]; 0.8 µg/mL (≈ 2.57 µM) in the assay with Trichophyton benhamiae [6]. Also, the minimum inhibitory concentration (MIC) is 0.8 µg/mL (≈ 2.57 µM) against Trichophyton benhamiae [7], 0.4 µg/mL (≈ 1.29 µM) against Trichophyton rubrum [8] and 0.4 µg/mL (≈ 1.29 µM) against Trichophyton rubrum [9].
